The test system of data set [1] is Rattus norvegicus. The data set is described as follows: Toxicity in Sprague-Dawley rat electrophysiology model assessed as mortality at 3 to 10 mg/kg, iv. Details: dose 3-10 mg/kg, route intravenous. The conditions noted are these: in vivo. It counts as organism-based.
Data set [2] deals with Rattus norvegicus. The data set is described as follows: Cardiotoxicity in iv bolus dosed Sprague-Dawley rat electrophysiology model assessed as QRS complex abnormalities. The class given is toxicity, organism-based. The conditions noted are these: in vivo. In a few lines:
(§1)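 Male Sprague-Dawley rats anesthetized with inactin 100 mg/kg ip; surface lead II ECG recorded continuously. Compounds given as iv bolus via right jugular vein catheter after stabilization; QRS complex abnormality scored as no, moderate or severe change; n = 2 at 10 mg/kg.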

The subject of data set [3] is Cynomolgus monkey. Kind of data set: Inhibition of renin in furosemide pretreated cynomolgus monkey assessed as reduction in mean arterial blood pressure at 3 mg/kg, po. More on the design: dose 3 mg/kg. The class given is functional, organism-based. The conditions noted are these: Macaca fascicularis. In a few lines: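 Conscious freely moving telemetered cynomolgus monkeys (n = 6), furosemide 5 mg/kg/day im for 3 days before dosing; fasted from morning, fed ≥8 h post-dose. Oral 1, 3, 10 mg/kg or 1% methylcellulose, crossover design; arterial pressure recorded from −3 to 24 h; hourly mean MAP; mean ± SEM.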

In data set [4] the test system is Cynomolgus monkey. The data set is described as follows: Inhibition of renin in furosemide pretreated cynomolgus monkey plasma at 3 mg/kg, po. The conditions noted are these: Macaca fascicularis. More on the design: dose 3 mg/kg. The class given is functional, organism-based. The procedure, abridged: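 Cynomolgus monkeys pretreated with furosemide given single oral dose 1, 3 or 10 mg/kg or vehicle 1% methylcellulose. Venous blood into EDTA-2Na tubes at 1, 2, 4, 8, 24 h, chilled, centrifuged cold, plasma frozen; plasma renin activity by radioimmunoassay.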

The target in data set [5] is T1, Renin (Macaca fascicularis, UniProt Q6DLS0).
T1 sequence (Q6DLS0 whole entry): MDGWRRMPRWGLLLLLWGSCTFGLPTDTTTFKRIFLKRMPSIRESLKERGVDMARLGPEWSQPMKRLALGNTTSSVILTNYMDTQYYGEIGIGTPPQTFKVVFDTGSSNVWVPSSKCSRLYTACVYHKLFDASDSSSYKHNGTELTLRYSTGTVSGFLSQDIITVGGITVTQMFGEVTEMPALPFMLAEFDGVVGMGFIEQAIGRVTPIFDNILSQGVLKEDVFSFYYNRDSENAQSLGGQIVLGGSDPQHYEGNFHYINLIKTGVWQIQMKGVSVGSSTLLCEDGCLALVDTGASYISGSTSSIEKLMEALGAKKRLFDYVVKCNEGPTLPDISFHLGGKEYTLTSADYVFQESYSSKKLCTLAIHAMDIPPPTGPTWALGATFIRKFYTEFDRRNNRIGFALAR
The data set is described as follows: Inhibition of renin in cynomolgus monkey plasma after 1 hr by RIA. The procedure, abridged:
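Pooled mixed-gender EDTA cynomolgus monkey plasma with pH adjusting solution and Inhibitor A, compound in 1% DMSO final, incubated 1 h at 37 °C. Angiotensin I by competitive RIA; uninhibited and 4 °C controls define % inhibition; IC50 from four-parameter fit; ratio is compound IC50 over aliskiren IC50 in same plasma batch; ≥2 replicates.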

In data set [6] the target is T2, Renin (Homo sapiens, UniProt P00797).
T2 sequence (P00797 whole entry): T1 sequence (Q6DLS0 whole entry) with A68T, L214I, A235S
The data set is described as follows: Inhibition of human recombinant renin using Arg-Glu(EDANS)-Ile-His-Pro-Phe-His-Leu-Val-Ile-His-Thr-Lys (DABCYL)-Arg as substrate incubated for 10 mins prior to substrate addition measured after 90 mins by fluorescence assay. In a few lines:
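Trypsin-activated recombinant human renin in 50 mM Tris-HCl pH 7.9, 100 mM NaCl, preincubated with compound 10 min at room temperature; FRET substrate Arg-Glu(EDANS)…Lys(DABCYL)-Arg added, 90 min at 37 °C.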

Data set [7] concerns Heart. The data set is described as follows: Cardiotoxicity in anesthetized New Zealand White rabbit heart assessed as ventricular tachycardia and ventricular fibrillation at 30 uM after 20 mins. It counts as toxicity, tissue-based, Oryctolagus cuniculus. In a few lines: (§2)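 Isolated Langendorff-perfused hearts from female NZW rabbits anesthetized with thiopental 30 mg/kg iv; heart excised into chilled Krebs-Henseleit solution. After parameters stabilized, compound perfused at 10, 30 and 100 µM for 20 min; ECG changes expressed as % change from baseline.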

In data set [8] the test system is Cynomolgus monkey. Kind of data set: Cardiotoxicity in telemetered cynomolgus monkey assessed as ventricular tachycardia at 50 mg/kg, po. The class given is toxicity, organism-based, Macaca fascicularis, Cardiac ventricle. Details: dose 50 mg/kg, route oral. The conditions noted are these: in vivo.
Data set [9] concerns Cynomolgus monkey. Kind of data set: Cardiotoxicity in telemetered cynomolgus monkey assessed as ventricular fibrillation at 50 mg/kg, po. The class given is toxicity, organism-based, Macaca fascicularis, Cardiac ventricle. The settings on record: in vivo. More on the design: dose 50 mg/kg, route oral.
Data set [10] is filed under the species Rattus norvegicus. Kind of data set: Displacement of [3H]batrachotoxin from sodium channel (site 2) in Wistar rat brain at 10 uM relative to control. It counts as tissue-based. In a few lines:
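Rat brain membranes in modified Tris–HCl buffer, pH 7.4, incubated 1 h at 37 °C with 5 nM [3H]batrachotoxin plus test compound. Nonspecific binding defined with excess veratridine. Binding affinity is expressed as percent inhibition relative to vehicle control.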

The test system of data set [11] is Heart. Kind of data set: Cardiotoxicity in anesthetized New Zealand White rabbit heart assessed as prolongation of QTc interval at 10 uM after 20 mins relative to baseline. It counts as toxicity, tissue-based, Oryctolagus cuniculus. In a few lines: as §2
The subject of data set [12] is Heart. The data set is described as follows: Cardiotoxicity in anesthetized New Zealand White rabbit heart assessed as prolongation of QRS width at 10 uM after 20 mins relative to baseline. It counts as toxicity, tissue-based, Oryctolagus cuniculus. The procedure, abridged: as §2
Data set [13] concerns Heart. Kind of data set: Cardiotoxicity in anesthetized New Zealand White rabbit heart assessed as prolongation of […] at 10 uM after 20 mins relative to baseline. It counts as toxicity, tissue-based, Oryctolagus cuniculus. In a few lines:
as §2

A short description of data set [14]: Oral bioavailability in cynomolgus monkey at 3 mg/kg by HPLC-MS/MS analysis. The class given is ADME, organism-based, Macaca fascicularis. The conditions noted are these: in vivo. The procedure, abridged:
(§3)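 Blood sampled over 24 h, at least 7 time points; plasma levels by HPLC-MS/MS; parameters from non-compartmental analysis of concentration-time curves.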

Data set [15] has as its system Heart. The data set is described as follows: Cardiotoxicity in anesthetized New Zealand White rabbit heart assessed as prolongation of heart rate at 10 uM after 20 mins relative to baseline. The class given is toxicity, tissue-based, Oryctolagus cuniculus. The procedure, abridged:
as §2

Data set [16] can be described thus: Clearance in cynomolgus monkey at 1 mg/kg, iv by HPLC-MS/MS analysis. It counts as ADME, organism-based, Macaca fascicularis. Details: dose 1 mg/kg, route intravenous. The settings on record: in vivo.
Data set [17] can be described thus: Half life in cynomolgus monkey at 3 mg/kg, po by HPLC-MS/MS analysis. More on the design: dose 3 mg/kg, route oral. The class given is ADME, organism-based, Macaca fascicularis. The settings on record: in vivo. The procedure, abridged:
as §3

Data set [18] in a line: Volume of distribution at steady state in cynomolgus monkey at 1 mg/kg, iv by HPLC-MS/MS analysis. The settings on record: in vivo, read-out: Vdss. It counts as ADME, organism-based, Macaca fascicularis. Details: dose 1 mg/kg, route intravenous.
The nature of data set [19]: Cmax in cynomolgus monkey at 3 mg/kg, po by HPLC-MS/MS analysis. The conditions noted are these: in vivo. Details: dose 3 mg/kg, route oral. The class given is ADME, organism-based, Macaca fascicularis. The procedure, abridged: as §3
The subject of data set [20] is Rattus norvegicus. The data set is described as follows: Cardiotoxicity in Sprague-Dawley rat electrophysiology model assessed as QRS complex abnormalities at 10 mg/kg, iv by ECG analysis. Details: dose 10 mg/kg, route intravenous. The conditions noted are these: in vivo. The class given is toxicity, organism-based. In a few lines:
as §1

Data set [21] in a line: AUC (0 to 24 hrs) in cynomolgus monkey at 3 mg/kg, po by HPLC-MS/MS analysis. It counts as ADME, organism-based, Macaca fascicularis. Details: time < 24 hr, dose 3 mg/kg, route oral. The conditions noted are these: plasma. In a few lines:
as §3

Data set [22] has as its target T3, Renin (Macaca fascicularis) (UniProt Q6DLS0).
T3 sequence (whole entry): T1 sequence (Q6DLS0 whole entry)
Kind of data set: Ratio of compound IC50 to aliskiren IC50 for renin in cynomolgus monkey plasma.

We go through one compound from ChEMBL document CHEMBL2384910, “Lead optimization of 5-amino-6-(2,2-dimethyl-5-oxo-4-phenylpiperazin-1-yl)-4-hydroxyhexanamides to reduce a cardiac safety issue: discovery of DS-8108b, an orally active renin inhibitor” (Bioorg Med Chem, 2013).

Numbering of substitutions follows the chain as printed. Calls of active or inactive are those of the source. The rule behind the calls is not given here.

With `CC(C)[C@H](C[C@H](O)[C@@H](N)CN1CC(=O)N(c2ccccc2Cl)CC1(C)C)C(=O)NCC(C)(C)C.O=C(O)/C=C/C(=O)O`, the Activity result in the data set with Rattus norvegicus [1] was “Toxic”; in the data set with Rattus norvegicus [2] it was “Dose-dependent effect”; with Heart [7], “Toxic”; in the data set with Cynomolgus monkey [8], “Toxic”; with Cynomolgus monkey [9] it was “Toxic”; in the data set listed under Rattus norvegicus [10], 87%. Further, the Activity is -1.5% in the data set with Heart [11]; 15.6% in the data set with Heart [12]; 68.9% in the data set with Heart [13]; -4.6% in the data set on Heart [15]; “Toxic” with Rattus norvegicus [20]. Besides, the inhibition result with Cynomolgus monkey [3] and in the data set with Cynomolgus monkey [4] was “Active” each time. In addition, the IC50 against Renin [5] turned out to be 3 nM; on Renin [6], 1 nM. Further, the bioavailability in data set [14] was 26.4%. Also, in data set [16], the clearance was determined as 28.4 mL/min/kg. The compound further had a half-life in [17] of 15.3 h. In addition, the Vd in [18] is 23.5 L/kg. Further, the concentration in data set [19] peaked (Cmax) at 111 ng/mL. In [21], this compound returned an AUC(0-t) at 24 h of 460 ng·h/mL. The Ratio IC50 in data set [22] worked out at 0.5.
